Source: PubChem (several laboratories)
MT1-MMP act inh = blocks activation of human MT1-MMP. P50281. HT1080 RFP-PRO-GFP cells, GFP/RFP ratio fluorescence, overnight; percent of plate control window, DMSO zero. GFP/RFP ratio change, % at 20 µM. hit rate 0.061% among 360,000;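 active = GFP/RFP ratio change of at least 30% with cell ATP level not reduced by more than half and red fluorescence within 50% of control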
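Material – HT1080 RFP-PRO-GFP cells · Control set – DMSO wells and RFP-L50D-GFP cells · Incubation – overnight cell settling, then overnight compound exposure, 37 °C, 5% CO2 · Compound dosing – single-point 20 µM compound, 1% DMSO · Read-out – GFP/RFP fluorescence ratio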
NR2E3 ag-1 = activates human photoreceptor nuclear receptor NR2E3. Q9Y5X4. GST-NR2E3/biotin-RetCOR TR-FRET, 1536-well. inhibition of corepressor binding, % at 4.78 µM. hit rate 0.12% among 320,000. AID 2300;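 active = percent inhibition above the cutoff of mean plus 3 SD of all tested compounds, set per screening campaign, cut at about 20% in these data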
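System: GST-tagged NR2E3 plus biotinylated RetCOR corepressor; Amount: 1.35 nM GST-tagged NR2E3 final; Dosing: single nominal compound dose of 4.8 µM; Schedule: 5 h incubation at 4 °C; Technique: TR-FRET with europium anti-GST and streptavidin-D2, 340 nm excitation; Controls: biotin wells as high control, 0.6% DMSO wells as low control.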
PG9 Ab binder = PG9 antibody binding by small molecule; TR-FRET gp120-PG9 antibody binding; inhibition, % at 6.7 µM; hit rate 0.43% among 360,000; AID 624416; in the data active = inhibition above about 8.5%
NR2E3 ag-2 = activates human NR2E3 receptor. Q9Y5X4. CHO-S Gal4-NCOR/VP16-NR2E3 two-hybrid, luciferase. inhibition of corepressor binding, % at 3.98 µM. hit rate 0.35% among 360,000. AID 602229;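 active = inhibition above the mean of all tested compounds plus 3 SD, cut at about 70% in these data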;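 also: higher means lower luciferase signal from less NR2E3 corepressor binding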
SKN-1 inh = inhibitors of C. elegans SKN-1; C. elegans VP596 Pgst-4::GFP/RFP ratio, acrylamide-induced, 24 h; inhibition, % at 21.8 µM; hit rate 0.49% among 360,000;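 active = interference check ratio from 0.5 to 1.5 plus GFP to RFP signal ratio inhibition reaching or exceeding a fixed threshold, cut at about 30% in these data, passing the limit was not always enough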
NR1D1 modulator = modulators of human Rev-erb alpha DNA binding; P20393; Rev-erbα–FITC-DNA binding, fluorescence polarization, 90 min; activity, % at 10 µM; hit rate 0.79% among 370,000;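 active = activity above about 14%, limit read from the data; passing the limit was not always enough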
Target sequence (P20393 whole entry, looked up): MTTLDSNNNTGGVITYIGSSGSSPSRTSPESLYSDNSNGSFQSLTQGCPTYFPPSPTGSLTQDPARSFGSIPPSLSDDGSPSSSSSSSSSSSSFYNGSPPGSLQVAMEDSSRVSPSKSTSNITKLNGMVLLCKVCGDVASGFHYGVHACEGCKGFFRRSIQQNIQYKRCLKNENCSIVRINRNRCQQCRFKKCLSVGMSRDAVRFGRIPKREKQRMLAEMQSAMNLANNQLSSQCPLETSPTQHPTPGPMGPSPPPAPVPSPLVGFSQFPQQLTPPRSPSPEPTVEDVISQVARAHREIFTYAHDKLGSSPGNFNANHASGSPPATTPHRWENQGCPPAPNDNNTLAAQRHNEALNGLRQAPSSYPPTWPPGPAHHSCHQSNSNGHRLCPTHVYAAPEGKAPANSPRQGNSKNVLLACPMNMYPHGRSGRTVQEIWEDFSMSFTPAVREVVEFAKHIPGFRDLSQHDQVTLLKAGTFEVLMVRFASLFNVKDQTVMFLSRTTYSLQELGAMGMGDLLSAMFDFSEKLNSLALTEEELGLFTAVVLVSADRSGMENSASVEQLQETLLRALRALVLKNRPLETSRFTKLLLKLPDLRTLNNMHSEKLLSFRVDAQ
Rev-erbA confirm = Rev-erb alpha (human) modulation, hit confirmation; shares compounds with NR1D1 modulator; Rev-erb alpha FITC-DNA binding, fluorescence polarization, 90 min; activation, % at 25 µM; hit rate 61% among 3,000; AID 1259319;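 active = activation at or above a set limit, or at least 3 SD above the negative control mean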
RORg DNA counter = affects RORgamma DNA binding in a Rev-erb alpha counter-screen. shares compounds with NR1D1 modulator. purified RORgamma protein-FITC-DNA binding, fluorescence polarization. IC50, µM. hit rate 8% among 910. AID 1259320;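 active = Compounds whose fitted half-maximal concentration for disrupting protein-DNA binding is below 10 micromolar; the record names Rev-erb in its text, so the target is in doubt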
Hits are given with their value. Most compounds without a hit are left out; they make up all but 1.9% or so of the library.

O=[N+]([O-])c1ccc(Nc2ccc3ccccc3c2)nc1 was read as MT1-MMP act inh inactive, NR2E3 ag-1 inactive, PG9 Ab binder inactive, NR2E3 ag-2 inactive, SKN-1 inh inactive and NR1D1 modulator inactive.
Screening Cc1ccc(-c2nc(NC(=O)c3ccc(S(=O)(=O)N(CCC#N)CCC#N)cc3)sc2-c2ccccc2)cc1 returned MT1-MMP act inh inactive, NR2E3 ag-1 inactive, PG9 Ab binder inactive, NR2E3 ag-2 inactive, SKN-1 inh inactive, NR1D1 modulator 25.6 and Rev-erbA confirm 17.9.
Screening Cc1cc2nc(/C(C#N)=C\c3ccc(-c4ccccc4C(=O)O)o3)[nH]c2cc1C returned MT1-MMP act inh inactive, NR2E3 ag-1 inactive, PG9 Ab binder inactive, NR2E3 ag-2 inactive, SKN-1 inh inactive, NR1D1 modulator 42 and Rev-erbA confirm 30.
`COC(=O)C1=C(C)N(Cc2ccc(C(F)(F)F)cc2)C(=NCC2CC2)NC1c1ccccc1C(F)(F)F` (stereo unspecified) gave PG9 Ab binder inactive and NR1D1 modulator inactive.
For CCc1noc(C)c1C(=O)Nc1nc(-c2ccc(Cl)cc2Cl)c(C)s1 the results were MT1-MMP act inh inactive, NR2E3 ag-1 inactive, PG9 Ab binder inactive, NR2E3 ag-2 inactive, SKN-1 inh inactive, NR1D1 modulator 32 and Rev-erbA confirm 25.
`COc1ccc2c(c1)c(=O)oc1cc(O)ccc12` gave MT1-MMP act inh inactive, NR2E3 ag-1 inactive, PG9 Ab binder inactive, NR2E3 ag-2 inactive, SKN-1 inh inactive and NR1D1 modulator inactive.
CCc1nnc(NC(=O)CSc2nc(-c3ccc(F)cc3)cc(-c3ccccc3)c2C#N)s1 was read as MT1-MMP act inh inactive, PG9 Ab binder inactive, NR2E3 ag-2 inactive, SKN-1 inh inactive, NR1D1 modulator 38 and Rev-erbA confirm inactive.
N#C/C(=N\Nc1ccc(S(=O)(=O)N2CCCCCC2)cc1)C(N)=S was read as MT1-MMP act inh inactive, NR2E3 ag-1 inactive, PG9 Ab binder inactive, NR2E3 ag-2 inactive, SKN-1 inh inactive and NR1D1 modulator inactive.
For COc1ccccc1C(=O)Nc1cccc(NC(=O)c2ccccc2OC)n1 the results were MT1-MMP act inh inactive, NR2E3 ag-1 inactive, PG9 Ab binder inactive, NR2E3 ag-2 inactive, SKN-1 inh inactive, NR1D1 modulator 23 and Rev-erbA confirm inactive.
C=COC(=O)c1sc2nc(C)cc(C)c2c1N was read as MT1-MMP act inh inactive, NR2E3 ag-1 inactive, PG9 Ab binder inactive, NR2E3 ag-2 inactive, SKN-1 inh inactive, NR1D1 modulator 24 and Rev-erbA confirm inactive.
For CN(Cc1ccccc1)Cc1nc2c(c(=O)n(C)c(=O)n2C)n1Cc1ccccc1Cl the results were MT1-MMP act inh inactive, NR2E3 ag-1 inactive, PG9 Ab binder inactive, NR2E3 ag-2 inactive, SKN-1 inh inactive, NR1D1 modulator 31 and Rev-erbA confirm 50.
For COc1cccc(OC)c1-c1nn2c(-c3cc(-c4ccccc4)n[nH]3)nnc2s1 the results were MT1-MMP act inh inactive, NR2E3 ag-1 inactive, PG9 Ab binder inactive, NR2E3 ag-2 inactive, SKN-1 inh inactive, NR1D1 modulator 65, Rev-erbA confirm 83 and RORg DNA counter inactive.
For O=C(CSc1nnc(-c2ccccc2NC(=O)c2ccccc2)o1)OC1CCCCC1 the results were MT1-MMP act inh inactive, NR2E3 ag-1 inactive, PG9 Ab binder inactive, NR2E3 ag-2 inactive, SKN-1 inh inactive, NR1D1 modulator 108 and Rev-erbA confirm inactive.
COC(=O)[C@]1(Cc2ccccc2)N[C@H](c2ccc(-c3cccc(Cl)c3)c(OC)c2)[C@@H]2C(=O)N(C)C(=O)[C@@H]21 was read as MT1-MMP act inh inactive, PG9 Ab binder inactive, NR2E3 ag-2 inactive, SKN-1 inh inactive, NR1D1 modulator 25.1 and Rev-erbA confirm 17.2.
For C[C@H]1COc2cccc(NCCO)c2S(=O)(=O)N1 the results were PG9 Ab binder inactive and NR1D1 modulator inactive.
CC(c1nc2ccccc2c(=O)[nH]1)N1CCN(S(=O)(=O)c2ccc(F)c(Cl)c2)CC1 (stereo unspecified) was read as MT1-MMP act inh inactive, PG9 Ab binder inactive, NR2E3 ag-2 inactive, SKN-1 inh inactive and NR1D1 modulator inactive.
